This is a sample that favours compounds with a hit; in the whole collection about 0.3% have one here.
Ab BasE inh – BasE siderophore biosynthesis inhibition; purified BasE, fluorescence polarization binding displacement; inhibition, % (test concentration not listed); 84,000 compounds, 0.1% hits; AID 485350; in the data active = inhibition above about 25%, passing the limit was not always enough;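 also: 0% = negative plate control signal and 100% = positive plate control signal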
KSHV LANA nucl – inhibitors of KSHV LANA binding to nucleosomes | 51,000 compounds, 0.3% hits | z-score (test concentration not listed) | FITC-LANA1-23 / chicken nucleosome fluorescence polarization; hits give low values;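 active = both repeat wells score below -2 in polarization z-score versus plate sample wells, excluding overly bright wells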
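Material: Purified chicken nucleosomes with FITC-labelled LANA N-terminal peptide (1-23) | Reagent: 50 nM FITC-LANA1-23 probe | Medium: TEN-BT buffer, pH 7.5 | Times: 10–45 min incubation at room temperature | Detection: Fluorescence polarization | Replication: Duplicates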
The depositor's hits bear a star; x = not tested or not shown; ! = not confirmed by another sample.

SMILES	Ab BasE inh	KSHV LANA nucl
CN(CC1COc2ccccc2O1)C(=O)C1(c2ccccc2)CC1 (stereo not given)	3	x
Cn1c(=O)c2c(SCC(=O)Nc3ccccc3C(F)(F)F)ccnc2n(C)c1=O	-1	-2.1*
CCN(CC)CCSc1nc2ccc(OC)cc2[nH]1	4	0.34
COc1cc2nc(NC(=O)c3cccs3)sc(=O)c2cc1OC	1	3
O=C(/C=C/c1ccc(O)c(O)c1)O[C@@H]1C[C@](O)(C(=O)O)C[C@@H](O)[C@H]1O	32*!	0.071
CCCC1C2CN(Cc3ccccc3)CC=C2C(C#N)=C(N)C1(C#N)C#N (stereo not given)	23	-4.6*
CCC(C)c1ccc(O)c(NC(=O)c2cccnc2)c1 (stereo not given)	0	x
N#C/C(=C\c1ccc(-c2ccccc2)o1)c1ccccc1	-34	2.3
O=C(COC(=O)C1CCN(S(=O)(=O)c2ccc3c(c2)OCCO3)CC1)c1ccc(Cl)s1	-2	x
O=C(CSc1n[nH]c(=O)[nH]c1=O)Nc1ccccc1C(=O)c1ccccc1	38*	x
CCNC(=S)N1CCN(S(=O)(=O)c2ccc(C)cc2)CC1	-3	x
C/C(=N\NC(=S)NC1CCCCC1)c1ccc(S(=O)(=O)NCc2ccco2)cc1	-1	x
Cc1ccnc(SCC(=O)N2CCc3ccccc3C2)n1	40*	x
CC(C)(C)N/N=C/c1ccc(O)c(O)c1O	5	x
COc1cccc2c1C(=O)c1c(O)c3c(c(O)c1C2=O)C[C@@](O)(C(=O)CO)C[C@@H]3O[C@H]1C[C@H](N)[C@H](O)[C@H](C)O1	15	-8.5*!
CCc1c(C(=O)NCCN(C)C)csc1C	1	-1
COc1cccc(NC(=O)Cn2ncc3c2-c2ccccc2OC3)c1	-1	-2.3*
O=C(Nc1cccc(-c2nn[nH]n2)c1)c1ccc(Br)o1	3	-2.1*
Clc1ccc(OCCCc2nc(-c3cccnc3)n[nH]2)c(Cl)c1	46*	x
CCN(CC)CCCC(C)Nc1c2ccc(Cl)cc2nc2ccc(OC)cc12 (stereo not given)	51	-2.3*!
O=C(O)C1Nc2c(I)cccc2C2C=CCC12 (stereo not given)	47*	1.3
CC(=O)N(CCC(c1ccc(C)cc1)c1ccco1)Cc1cccs1 (stereo not given)	0	-0.76
N=c1c2c(F)cccc2ncn1NC(=O)c1ccncc1	2	0.082
COC(=O)c1ccc([C@@H]2Nc3c(C)cccc3[C@@H]3C=CC[C@@H]32)cc1	-1	x
Cc1cc(N(C(=O)c2ccc3c(=O)n4c(nc3c2)CCCCC4)C(=O)c2ccc3nc4n(c(=O)c3c2)CCCCC4)no1	2	x
SMILES	Ab BasE inh	KSHV LANA nucl
O=C(O)c1ccc(CN2CCCC2=O)cc1	3	x
Nc1ccc(Br)cc1C(O)c1ccccc1 (stereo not given)	0	x
COCCn1c(N)c(-c2nc3ccccc3[nH]2)c(O)c1N=Nc1ccc(F)c(F)c1	20	x
COC(=O)c1cc(-c2ccc(C)cc2)no1	1	0.41
COc1ccc(CSc2cccc[n+]2[O-])cc1F	1	x
CN/N=C/c1cc2cc(OC)ccc2nc1Cl	1	x
O=C(c1csc(-c2ccccc2)n1)N(Cc1ccccn1)Cc1ccccn1	x	-2*
CC1=C(C(=O)Nn2cnc3cccc(F)c3c2=N)Sc2ccccc2N1	36*	x
CC1CCCC(C)N1NC(=S)Nc1ccccc1 (stereo not given)	-2	-0.062
N#Cc1ccsc1/N=C/c1ccccc1	x	-0.42
CN1CCN(C(c2cccs2)N2CCN(C)CC2)CC1	1	0.58
Nc1cccnc1Nc1ccccc1	24	-3.1*
CN(C)c1ccc(/C=C2\CCCC3C2=NN(C(=O)c2ccco2)C3c2ccc(N(C)C)cc2)cc1 (stereo not given)	-3	0.56
O=C(CCc1ccccc1)Nc1ccc(-c2nnc(-c3ccccc3)o2)cc1	0	0.97
CC[C@@]1(O)C(=O)OCc2c1cc1n(c2=O)Cc2cc3c(CN(C)C)c(O)ccc3nc2-1	15	-9*!
O=C1CCC(C(=O)OCN2C(=O)c3ccccc3C2=O)=NN1	1	x
COc1ccccc1-n1cnc2cc(NCc3ccncc3)ccc21	32*	0.49
O=C(N/N=C1/CCS(=O)(=O)c2ccc(F)cc21)c1ccccn1	-1	x
CC(C)(C)c1ccc(C(=O)Nc2ccc3oc(-c4ccncc4)nc3c2)cc1	4	0.13
CCCn1c(=O)c2sccc2n2c(CCCC(=O)N3CCC(C)CC3)nnc12	-3	2.7
O=C(NN1C(=O)/C(=C\C=C\c2ccco2)SC1=S)c1ccccc1O	21	1.6
Fc1ccc(-c2nc3n(n2)Cc2ccccc2-3)cc1	-2	1
CCOC(=O)c1cc(-c2ccc(N(CC)CC)cc2)no1	5	-4.8*
Oc1ccc(Br)c2cccnc12	57*	1
CC(=O)Nc1ccc(-c2nc3cc(C)ccc3o2)cc1	0	-0.91
SMILES	Ab BasE inh	KSHV LANA nucl
COC(=O)c1ccc(COc2c(-c3ccco3)oc3ccccc3c2=O)cc1	-2	0.52
CCN(CC)c1ccc(/C=N/N(CCC#N)C2=NS(=O)(=O)c3ccccc32)cc1	11	-8.4*
COC(=O)C(CC(C)C)NC(=O)Cn1cnc2ccccc2c1=O (stereo not given)	1	x
O=C(Oc1cccc2cccnc12)c1cc(C(F)(F)F)cc(C(F)(F)F)c1	42*	x
CCc1ccc(C(=O)CC2(O)C(=O)N(C(C)C)c3ccccc32)cc1 (stereo not given)	-2	-0.083
CCOC(=O)N1CCN(C(=O)CC2c3ccccc3Oc3ccccc32)CC1	1	-1
Cc1cc(Nc2ccc3ccccc3n2)n(-c2ccccc2)n1	3	x

Screens: PubChem, ICCB-Longwood Screening Facility, Harvard Medical School
